Counter-ions that a name gives are not always drawn.
How the values were obtained:
[1] = molecular target: T1, Sodium-dependent noradrenaline transporter (Homo sapiens, UniProt P23975); assay: Inhibition of [3H]norepinephrine uptake in HEK293 cells expressing human norepinephrine transporter; format: functional, cell-based
[2] = molecular target: T1, Sodium-dependent noradrenaline transporter; assay: Displacement of [125I]RTI-55 from human Norepinephrine transporter expressed in HEK293 cells; format: cell-based
[3] = molecular target: T2, Sodium-dependent serotonin transporter (Homo sapiens, UniProt P31645); assay: Inhibition of [3H]5-HT uptake in HEK293 cells expressing human serotonin transporter; format: functional, cell-based
T2 sequence (P31645 whole entry): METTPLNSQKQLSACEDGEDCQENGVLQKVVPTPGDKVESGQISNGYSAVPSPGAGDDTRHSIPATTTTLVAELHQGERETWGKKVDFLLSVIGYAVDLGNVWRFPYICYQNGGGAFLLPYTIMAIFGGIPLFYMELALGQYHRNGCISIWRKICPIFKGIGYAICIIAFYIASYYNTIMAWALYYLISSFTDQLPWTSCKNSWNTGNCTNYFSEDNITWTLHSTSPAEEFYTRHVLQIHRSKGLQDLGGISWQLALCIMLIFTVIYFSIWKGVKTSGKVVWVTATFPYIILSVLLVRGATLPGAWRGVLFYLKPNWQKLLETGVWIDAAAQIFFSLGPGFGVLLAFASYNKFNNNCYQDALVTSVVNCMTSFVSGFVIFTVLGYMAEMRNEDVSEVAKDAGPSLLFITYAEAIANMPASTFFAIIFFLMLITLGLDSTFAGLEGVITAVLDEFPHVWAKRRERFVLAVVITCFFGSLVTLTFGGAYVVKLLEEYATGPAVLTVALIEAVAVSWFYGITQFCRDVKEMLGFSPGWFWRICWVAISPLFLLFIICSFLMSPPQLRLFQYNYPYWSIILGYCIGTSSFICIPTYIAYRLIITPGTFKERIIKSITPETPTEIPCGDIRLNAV
Procedure, shortened: (§1)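 HEK293 cells expressing the human transporter were grown to confluence, triturated in Krebs-HEPES and preincubated 10 min with compound (six concentrations). Uptake was started with [3H]serotonin or [3H]dopamine at 20 nM final and stopped after 10 min by filtration over PEI-presoaked GF/C filters. Nonspecific uptake: 5 µM imipramine (SERT) or 5 µM mazindol (DAT). IC50 from triplicate curves, 2–3 independent determinations.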

[4] = molecular target: T2, Sodium-dependent serotonin transporter; assay: Displacement of [125I]RTI-55 from human Serotonin transporter expressed in HEK293 cells; format: cell-based
Procedure, shortened: (§2)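 Membranes from HEK293 cells expressing the human transporter (grown to 80% confluence, lysed in 2 mM HEPES/1 mM EDTA, spun at 30000g). 10–15 µg protein was preincubated 10 min with compound in Krebs-HEPES pH 7.4 containing pargyline, tropolone, glucose and ascorbate. Nonspecific binding: 5 µM mazindol (DAT) or 5 µM imipramine (SERT). IC50 converted to Ki by Cheng-Prusoff.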

[5] = molecular target: T3, Sodium-dependent dopamine transporter (Homo sapiens, UniProt Q01959); assay: Displacement of [125I]-RTI-55 from Dopamine transporter expressed in HEK293 cells; format: cell-based; procedure, shortened: as §2
T3 sequence (Q01959 whole entry): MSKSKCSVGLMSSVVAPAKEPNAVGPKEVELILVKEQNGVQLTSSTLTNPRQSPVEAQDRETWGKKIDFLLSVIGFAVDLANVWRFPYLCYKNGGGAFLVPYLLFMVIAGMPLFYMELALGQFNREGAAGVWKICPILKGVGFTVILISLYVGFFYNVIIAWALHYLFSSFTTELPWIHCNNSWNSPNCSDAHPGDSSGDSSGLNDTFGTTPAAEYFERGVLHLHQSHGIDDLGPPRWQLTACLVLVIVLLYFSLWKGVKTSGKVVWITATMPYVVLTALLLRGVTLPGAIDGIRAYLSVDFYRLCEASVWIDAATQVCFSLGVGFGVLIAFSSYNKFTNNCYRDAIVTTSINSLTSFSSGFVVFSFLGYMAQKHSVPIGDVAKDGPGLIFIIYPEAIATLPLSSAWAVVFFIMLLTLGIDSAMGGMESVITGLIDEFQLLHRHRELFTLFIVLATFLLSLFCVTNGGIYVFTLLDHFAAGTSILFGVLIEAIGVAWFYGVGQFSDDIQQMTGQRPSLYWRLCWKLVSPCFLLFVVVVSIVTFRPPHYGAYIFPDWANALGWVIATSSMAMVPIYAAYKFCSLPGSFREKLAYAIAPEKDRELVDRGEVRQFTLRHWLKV

[6] = molecular target: T3, Sodium-dependent dopamine transporter; assay: Inhibition of [3H]dopamine uptake in HEK293 cells expressing human dopamine transporter; format: functional, cell-based; procedure, shortened: as §1

T1 sequence (P23975 whole entry): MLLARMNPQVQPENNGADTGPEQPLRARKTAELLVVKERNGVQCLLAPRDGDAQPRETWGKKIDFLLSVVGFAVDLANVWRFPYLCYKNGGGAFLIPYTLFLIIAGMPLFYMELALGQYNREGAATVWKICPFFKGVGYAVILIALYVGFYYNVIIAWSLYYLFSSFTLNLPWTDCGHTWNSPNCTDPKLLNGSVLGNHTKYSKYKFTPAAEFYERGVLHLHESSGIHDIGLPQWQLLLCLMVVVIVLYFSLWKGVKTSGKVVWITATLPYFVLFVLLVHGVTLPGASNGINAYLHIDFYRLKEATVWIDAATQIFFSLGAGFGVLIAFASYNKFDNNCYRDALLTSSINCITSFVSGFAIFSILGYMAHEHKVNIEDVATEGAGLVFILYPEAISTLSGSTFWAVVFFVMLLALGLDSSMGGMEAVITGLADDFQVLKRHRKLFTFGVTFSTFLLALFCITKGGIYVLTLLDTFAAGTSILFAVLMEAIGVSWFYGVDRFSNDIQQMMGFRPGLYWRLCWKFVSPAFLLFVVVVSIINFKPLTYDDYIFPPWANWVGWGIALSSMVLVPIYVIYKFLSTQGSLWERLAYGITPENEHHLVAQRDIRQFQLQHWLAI

| SMILES | IC50 [1] | IC50 [2] | IC50 [3] | IC50 [4] | IC50 [5] | IC50 [6] |
| --- | --- | --- | --- | --- | --- | --- |
| CCOC(=O)C(c1ccccc1)C1CCCCN1 (racemic) | 480 nM | > 7200 nM | > 10000 nM | 7540 nM | 319 nM | 95 nM |
| COC(=O)C(c1ccccc1)C1CCCCN1 (racemic) [METHYLPHENIDATE HYDROCHLORIDE] | 51 nM | 788 nM | – | > 10000 nM | – | – |
| CCOC(=O)[C@@H](c1ccccc1)[C@@H]1CCCCN1 (stereo in doubt; (-)-2) | > 10000 nM | > 10000 nM | > 10000 nM | > 9500 nM | 2700 nM | 1730 nM |
